Drawing on ChEMBL document CHEMBL4190232, “Isoflavones and Rotenoids from the Leaves of Millettia oblata ssp. teitensis” (J Nat Prod, 2017), this text covers inhibition and IC50 for 14 compounds.

For test [1], the species on record is Mus musculus. The test is described as follows: Inhibition of cap/HCV-mediated translation in mouse Krebs2 cell free extract expressing FF/HCV/IRES-Ren mRNA reporter transcript assessed as reduction in luciferase production at 20 uM after 60 mins. Type of test: functional. In a few lines: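 Compound stocks were 10 mM in DMSO, diluted to 200 μM in water, and tested at a final 20 μM in Krebs-2 translation extracts. The extracts were programmed with bicistronic Firefly–HCV IRES–Renilla luciferase mRNA. Reactions ran for 60 min at 30 °C, after which luciferase activities were measured.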

For test [2], the system named is MDA-MB-231. The test is described as follows: Cytotoxicity against human MDA-MB-231 cells assessed as reduction in cell viability after 72 hrs by alamarBlue assay. The class given is functional, cell-based. The following applies: MDA-MB-231, 72 h. The method in brief: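 MDA-MB-231 cells grown in DMEM with 10% FBS, 2 mM L-glutamine, penicillin/streptomycin, 37 °C, 5% CO2. Seeded at 10⁴ cells/well, preincubated 24 h, then compound or DMSO vehicle (0.1% or 1.0% v/v) for 72 h. Viability by Alamar Blue, absorbance at 570 nm (600 nm reference), as % of vehicle control; six replicates, at least six independent experiments.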
For orientation: Resazurin is reduced to fluorescent resorufin, in cell work by metabolically active cells.

Test [3] concerns HepG2. Kind of test: Cytotoxicity against human HepG2 cells assessed as reduction in cell viability by MTT assay. Type of test: functional, cell-based. On the technique in general: Formazan colour is commonly taken as a measure of viable cells.
A short description of test [4]: Cytotoxicity against mouse C26 cells assessed as reduction in cell viability by MTT assay. Type of test: functional, cell-based.
In test [5] the test system is Lewis lung carcinoma cell line. Kind of test: Cytotoxicity against mouse LL/2 cells assessed as reduction in cell viability by MTT assay. Type of test: functional, cell-based.
Test [6] concerns B16. The test is described as follows: Cytotoxicity against mouse B16 cells assessed as reduction in cell viability by MTT assay. Type of test: functional, cell-based.

pIC50: −log10 of the molar value. Calls of active or inactive are those of the source. The calls are words filed in the database; no cut-off is given here.

`COc1ccc2c(c1)O[C@@H]1COc3cc4c(cc3[C@]1(O)C2=O)OCO4`: the inhibition entry in test [1] is “inactive”.

For `COc1cc2c(cc1-c1coc3cc(O)ccc3c1=O)OCO2`, the inhibition result in test [1] is “inactive”.

On to `COc1ccc(-c2coc3cc(OCC=C(C)C)ccc3c2=O)cc1`, for which the pIC50 in test [2] is 4.48. In addition, the inhibition entry in test [1] is “inactive”.

Consider `COc1cc2c(cc1OC)[C@]1(O)C(=O)c3ccc4c(c3O[C@@H]1CO2)C=CC(C)(C)O4` [TEPHROSIN], for which the pIC50 in test [3], in test [4], in test [5] and in test [6] was 5.01 to 5.87 each time. Further, the inhibition result in test [1] is “inactive”.

Regarding `COc1cc2occ(-c3cc4c(cc3OC)OCO4)c(=O)c2cc1OC`, the inhibition result in test [1] is “inactive”.

In the case of `COc1cc2c(cc1-c1coc3c(CC=C(C)C)c(OC)c(OC)cc3c1=O)OCO2`, the pIC50 in test [2] is under 3.63. Further, the inhibition result in test [1] is “inactive”.

For the compound `COc1ccc2c(c1)O[C@@H]1COc3cc4c(cc3[C@@]1(O)C2=O)OCO4`, in test [1], the inhibition result was “inactive”.

For `COc1ccc2c(c1)O[C@@H]1COc3cc4c(cc3[C@@H]1C2=O)OCO4`, the pIC50 in test [2] is 4.03. In test [1], the inhibition result was “inactive”.

Regarding `COc1cc2c(cc1OC)-c1c(oc3c4c(ccc3c1=O)OC(C)(C)C=C4)CO2` [DEHYDRODEGUELIN], the pIC50 in test [3], in test [4], in test [5] and in test [6] was 4.80 to 6.25 each time. The inhibition entry in test [1] is “inactive”.

For the compound `CC(C)=CCOc1ccc2c(=O)c(-c3ccc4c(c3)OCO4)coc2c1`, the pIC50 in test [2] was 3.81. In addition, the inhibition entry in test [1] was “inactive”.

As for `COc1ccc2c(=O)c(-c3cc(OC)c4c(c3OC)OCO4)coc2c1`, the pIC50 in test [2] was 3.78. For the same compound, the inhibition result in test [1] was “inactive”.

`COc1ccc2c(c1)O[C@@H]1COc3c(cc(OC)c4c3OCO4)[C@]1(O)C2=O`: in test [1], the inhibition entry was “inactive”.

Consider `COc1ccc2c(c1)O[C@@H]1COc3cc(OC)c(OC)cc3[C@@H]1C2=O`, for which the inhibition entry in test [1] is “inactive”.

For `COc1ccc2c(c1)O[C@@H]1COc3cc(OC)c(OC)cc3[C@]1(O)C2=O`, the inhibition result in test [1] is “inactive”.

The term pIC50 denotes the IC50 on a negative log10 scale, so that one unit is a factor of ten.
